# Measurements pooled from the literature.
# Lines come from different studies, so protocols differ.
# Read-out: cell growth or viability
SMILES,cell line,method,tested at,time,endpoint,result
C[C@H](Nc1ccc2c(c1)OCCn1cc(N3C(=O)OC[C@H]3C(F)F)nc1-2)C(N)=O,IM95,ATP luminescence,,5 days,EC50,388 nM
CN(C)CCNC(=O)c1ccc(-c2nc3ccc4[nH]ncc4c3c3c2CCCC3)c(F)c1,MV4-11,resazurin,,72 h,GI50,127 nM
O=C(NO)c1ccc(CC(=O)N(CCO)c2ccccc2)cc1,HBL1,ATP luminescence,1 µM,5 days,viability,107%
OCc1ccc(-c2nn(Cc3ccccn3)c3ccccc23)o1,RBE,ATP luminescence,46 µM,72 h,inhibition,70%
C[C@H](N)C(=O)Nc1ccccc1/N=c1\cc(-c2ccc3c(c2)OCCO3)oc2c([N+](=O)[O-])cccc12,MDA-MB-468,CCK-8,1 µM,,inhibition,1.9%
COCCN(Cc1ccc(F)cc1)c1ccc(CO)c(Cl)c1,RBE,ATP luminescence,46 µM,72 h,inhibition,75%
NCCC(=O)Nc1ccccc1/N=c1\cc(-c2ccc3oc(N)nc3c2)oc2ccccc12,MDA-MB-468,CCK-8,1 µM,,inhibition,59.8%
OCc1ccc(-c2nn(Cc3cccc(F)c3)c3ccccc23)o1,RBE,ATP luminescence,46 µM,72 h,inhibition,60%
O=C(CCCCCCC(=O)Nc1ccccc1)NO,HBL1,ATP luminescence,0.5 µM,5 days,viability,49.7%
Cc1n[nH]c2ccc3nc(-c4ccc(C(=O)N(C)CCN(C)C)cn4)c4c(c3c12)CCCCC4,MV4-11,resazurin,,72 h,GI50,713 nM
CC1c2ccccc2CCN1c1ccc(CO)c(Cl)c1 (centres unmarked),RBE,ATP luminescence,46 µM,72 h,inhibition,91%
CN(C)CCNC(=O)c1ccc(-c2nc3ccc4[nH]ncc4c3c3c2CCC3)cc1,MV4-11,resazurin,,72 h,GI50,100 nM
COc1ccc2/c(=N/c3ccccc3NC(=O)[C@@H](N)C(C)(C)C)cc(-c3ccc4c(c3)OCO4)oc2c1,MDA-MB-468,CCK-8,1 µM,,inhibition,2.98%
O=C(Nc1nccs1)c1ccc(-c2nc3ccc4[nH]ncc4c3c3c2CCCC3)cc1,MV4-11,resazurin,,72 h,GI50,743 nM
CCN(Cc1cccc(Cl)c1)c1ccc(CO)c(Cl)c1,RBE,ATP luminescence,46 µM,72 h,inhibition,59%
NCCC(=O)Nc1ccccc1/N=c1\cc(-c2ccc3nc(N)oc3c2)oc2ccccc12,MDA-MB-468,CCK-8,1 µM,,inhibition,47.2%
OCc1ccc(-c2nn(Cc3ccccc3)c3ncccc23)o1,RBE,ATP luminescence,46 µM,72 h,inhibition,51%
Cc1n[nH]c2ccc3nc(-c4ccc(C(=O)N(C)CCN(C)C)cc4)c4c(c3c12)CCC(F)(F)C4,MV4-11,resazurin,,72 h,GI50,814 nM
CCN(Cc1c(F)cccc1F)c1ccc(CO)c(Cl)c1,RBE,ATP luminescence,46 µM,72 h,inhibition,57%
Nc1ccccc1/N=c1\cc(-c2ccc3c(c2)OCO3)oc2ccccc12,MDA-MB-468,CCK-8,1 µM,,inhibition,5.28%
OCc1ccc(-c2nn(Cc3ccccc3)c3ccncc23)o1,RBE,ATP luminescence,46 µM,72 h,inhibition,47%
O=C(CCCCCCSc1ccc2ccccc2c1)NO,HBL1,ATP luminescence,0.1 µM,5 days,viability,112%
NCCC(=O)Nc1ccccc1/N=c1\cc(-c2ccc3c(c2)OCO3)oc2ccccc12,MDA-MB-468,CCK-8,1 µM,,inhibition,19.2%
CN(C)CCNC(=O)c1ccc(-c2nc3ccc4[nH]ncc4c3c3c2CCCC3)s1,MV4-11,resazurin,,72 h,GI50,157 nM
O=C(/C=C/c1cccc(C(=O)NO)c1)NO,HBL1,ATP luminescence,0.5 µM,5 days,viability,89.6%
NCC(=O)Nc1ccccc1/N=c1\cc(-c2ccc3c(c2)OCO3)oc2c(N)cccc12,MDA-MB-468,CCK-8,1 µM,,inhibition,-4.61%
CC(=O)OC[C@H]1O[C@@H](n2cnc(N)nc2=O)[C@H](OC(C)=O)[C@@H]1OC(C)=O,HBL1,ATP luminescence,0.1 µM,5 days,viability,105%
CCc1nc(C(N)=O)c(Nc2ccc(N3CCC(N4CCN(C)CC4)CC3)c(OC)c2)nc1NC1CCOCC1,MV4-11,resazurin,,72 h,GI50,26 nM
O=C(Nc1cccc(Br)c1)c1cccc(S(=O)(=O)N2CCCCCC2)c1,HBL1,ATP luminescence,0.1 µM,5 days,viability,134%
Cc1n[nH]c2ccc3nc(-c4ccc(C(=O)NCCN(C)C)cc4F)c4c(c3c12)CCCCC4,MV4-11,resazurin,,72 h,GI50,88 nM
Nc1nc2ccc(-c3c/c(=N\c4ccccc4NC(=O)C4CCNC4)c4ccccc4o3)cc2o1 (centres unmarked),MDA-MB-468,CCK-8,1 µM,,inhibition,55.6%
O=C(Nc1ccc(Cl)cc1)C1CCCN(C(=O)c2cc(C(F)(F)F)cc(C(F)(F)F)c2)C1 (racemic),HBL1,ATP luminescence,0.5 µM,5 days,viability,98.8%
